Laboratory results published in ChEMBL document CHEMBL1149749, “Antibacterial activity of totarol and its potentiation” (1992).
Values after ≈ are worked out from the molar mass of the structure shown. Active and inactive are the calls of the source. No cut-off for these calls is given here.

Assays:
Bacillus subtilis [1] = assay: Antibacterial activity against Bacillus subtilis ATCC 9372 up to 400 ug/ml after 2 days by twofold serial dilution method; type: functional, organism-based
Method in brief: (§1)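 Twofold serial broth dilution in each organism's own medium, DMF held at 1% in all tubes. The highest concentration was 400 µg/ml unless otherwise specified. MIC was taken as the lowest concentration with no visible growth, and determinations were done in duplicate.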

[2] = tested on: Corynebacterium ammoniagenes; assay: Antibacterial activity against Brevibacterium ammoniagenes ATCC 6872 up to 400 ug/ml after 2 days by twofold serial dilution method; type: functional, organism-based; method in brief: as §1
Staphylococcus aureus [3] = assay: Antibacterial activity against penicillin-susceptible Staphylococcus aureus ATCC 12598 up to 400 ug/ml after 2 days by twofold serial dilution method; type: functional, organism-based; method in brief: as §1
Staphylococcus aureus [4] = assay: Antibacterial activity against penicillin-resistant Staphylococcus aureus ATCC 29247 up to 400 ug/ml after 2 days by twofold serial dilution method; type: functional, organism-based
Method in brief: (§2)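 Twofold serial broth dilution, highest concentration 400 µg/ml. Samples were delivered in DMF, kept at 1% in the medium throughout. MIC was the lowest concentration with no visible growth, determined in duplicate.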

Streptococcus mutans [5] = assay: Antibacterial activity against Streptococcus mutans ATCC 25175 up to 400 ug/ml after 2 days by twofold serial dilution method; type: functional, organism-based; method in brief: as §1
Cutibacterium acnes [6] = assay: Antibacterial activity against Propionibacterium acnes ATCC 11827 up to 400 ug/ml after 2 days by twofold serial dilution method; type: functional, organism-based; method in brief: as §1
Pseudomonas aeruginosa = assay: Antibacterial activity against Pseudomonas aeruginosa ATCC 10145 up to 400 ug/ml after 2 days by twofold serial dilution method; type: functional, organism-based; method in brief: as §1
Klebsiella aerogenes = assay: Antibacterial activity against Enterobacter aerogenes ATCC 13048 up to 400 ug/ml after 2 days by twofold serial dilution method; type: functional, organism-based; method in brief: as §1
Escherichia coli = assay: Antibacterial activity against Escherichia coli ATCC 13048 up to 400 ug/ml after 2 days by twofold serial dilution method; type: functional, organism-based; method in brief: as §1
Saccharomyces cerevisiae = assay: Antifungal activity against Saccharomyces cerevisiae ATCC 7754 up to 400 ug/ml after 2 days by twofold serial dilution method; type: functional, organism-based; method in brief: as §1
Candida albicans = assay: Antifungal activity against Candida albicans ATCC 18804 up to 400 ug/ml after 2 days by twofold serial dilution method; type: functional, organism-based; method in brief: as §1
Penicillium chrysogenum = assay: Antifungal activity against Penicillium chrysogenum ATCC 10106 up to 400 ug/ml after 2 days by twofold serial dilution method; type: functional, organism-based; method in brief: as §1
Malassezia = assay: Antifungal activity against Pityrosporum ovale ATCC 14521 up to 400 ug/ml after 2 days by twofold serial dilution method; type: functional, organism-based; method in brief: as §1
Bacillus subtilis [7] = assay: Antibacterial activity against Bacillus subtilis ATCC 9372 after 2 days by twofold serial dilution method; type: functional; settings: ATCC 9372, 48 h; method in brief: as §1
[8] = tested on: Corynebacterium ammoniagenes; assay: Antibacterial activity against Brevibacterium ammoniagenes ATCC 6872 after 2 days by twofold serial dilution method; type: functional; settings: ATCC 6872, 48 h; method in brief: as §1
Staphylococcus aureus [9] = assay: Antibacterial activity against penicillin-susceptible Staphylococcus aureus ATCC 12598 after 2 days by twofold serial dilution method; type: functional; settings: ATCC 12598, 48 h; method in brief: as §1
Staphylococcus aureus [10] = assay: Antibacterial activity against penicillin-resistant Staphylococcus aureus ATCC 29247 after 2 days by twofold serial dilution method; type: functional; settings: ATCC 29247, 48 h; method in brief: as §2
Streptococcus mutans [11] = assay: Antibacterial activity against Streptococcus mutans ATCC 25175 after 2 days by twofold serial dilution method; type: functional; settings: ATCC 25175, 48 h; method in brief: as §1
Cutibacterium acnes [12] = assay: Antibacterial activity against Propionibacterium acnes ATCC 11827 after 2 days by twofold serial dilution method; type: functional; settings: ATCC 11827, 48 h; method in brief: as §1

**Q.** `CC(C)c1c(O)ccc2c1CC[C@H]1[C@@](C)(CO)CCC[C@]21C` was tested. Which Activity (Bacillus subtilis [1]) did it give?
**A.** inactive

**Q.** What about the Activity [2] of the same compound?
**A.** inactive

**Q.** And the Activity (Staphylococcus aureus [3])?
**A.** inactive

**Q.** What about the Activity (Staphylococcus aureus [4]) of the same compound?
**A.** inactive

**Q.** And the Activity (Streptococcus mutans [5])?
**A.** inactive

**Q.** What about the Activity (Cutibacterium acnes [6]) of the same compound?
**A.** inactive

**Q.** What about the Activity (Pseudomonas aeruginosa) of the same compound?
**A.** inactive

**Q.** What about the Activity (Klebsiella aerogenes) of the same compound?
**A.** inactive

**Q.** What about the Activity (Escherichia coli) of the same compound?
**A.** inactive

**Q.** What about the Activity (Saccharomyces cerevisiae) of the same compound?
**A.** inactive

**Q.** And the Activity (Candida albicans)?
**A.** inactive

**Q.** What about the Activity (Penicillium chrysogenum) of the same compound?
**A.** inactive

**Q.** What about the Activity (Malassezia) of the same compound?
**A.** inactive

**Q.** What does the source list for `CC(C)c1c(O)ccc2c1CC[C@H]1[C@@](C)(C(=O)O)CCC[C@]21C`?
**A.** Activity (Bacillus subtilis [1]): inactive; Activity [2]: inactive; Activity (Staphylococcus aureus [3]): inactive; Activity (Staphylococcus aureus [4]): inactive; Activity (Streptococcus mutans [5]): inactive; Activity (Cutibacterium acnes [6]): inactive; Activity (Pseudomonas aeruginosa): inactive; Activity (Klebsiella aerogenes): inactive; Activity (Escherichia coli): inactive; Activity (Saccharomyces cerevisiae): inactive; Activity (Candida albicans): inactive; Activity (Penicillium chrysogenum): inactive; Activity (Malassezia): inactive

**Q.** What does the source list for `CC(C)c1c(O)ccc2c1CC[C@H]1C(C)(C)CCC[C@]21C` [TOTAROL]?
**A.** MBC (Bacillus subtilis [7]): 1.56 µg/mL (≈ 5.45 µM); MIC (Bacillus subtilis [7]): 1.56 µg/mL (≈ 5.45 µM); MBC [8]: 6.25 µg/mL (≈ 21.8 µM); MIC [8]: 0.78 µg/mL (≈ 2.72 µM); MBC (Staphylococcus aureus [9]): 1.56 µg/mL (≈ 5.45 µM); MIC (Staphylococcus aureus [9]): 1.56 µg/mL (≈ 5.45 µM); MIC (Staphylococcus aureus [10]): 0.78 µg/mL (≈ 2.72 µM); MBC (Streptococcus mutans [11]): 0.78 µg/mL (≈ 2.72 µM); MIC (Streptococcus mutans [11]): 0.78 µg/mL (≈ 2.72 µM); MBC (Cutibacterium acnes [12]): 0.78 µg/mL (≈ 2.72 µM); MIC (Cutibacterium acnes [12]): 0.39 µg/mL (≈ 1.36 µM); Activity (Pseudomonas aeruginosa): inactive; Activity (Klebsiella aerogenes): inactive; Activity (Escherichia coli): inactive; Activity (Saccharomyces cerevisiae): inactive; Activity (Candida albicans): inactive; Activity (Penicillium chrysogenum): inactive; Activity (Malassezia): inactive

**Q.** With `CC1(C)S[C@@H]2[C@H](NC(=O)Cc3ccccc3)C(=O)N2[C@H]1C(=O)O` [PENICILLIN G] as the compound, how does the MIC (Bacillus subtilis [7]) read?
**A.** 50 µg/mL (≈ 150 µM)

**Q.** And the MIC [8]?
**A.** 0.39 µg/mL (≈ 1.17 µM)

**Q.** What about the MIC (Staphylococcus aureus [9]) of the same compound?
**A.** 0.049 µg/mL (≈ 0.147 µM)

**Q.** What about the MIC (Staphylococcus aureus [10]) of the same compound?
**A.** > 800 µg/mL

**Q.** What about the MIC (Streptococcus mutans [11]) of the same compound?
**A.** 0.049 µg/mL (≈ 0.147 µM)

**Q.** And the MIC (Cutibacterium acnes [12])?
**A.** 0.012 µg/mL (≈ 0.0359 µM)

**Q.** `CC(C)c1c(O)ccc2c1CC[C@H]1[C@@](C)(C=O)CCC[C@]21C` was tested. Which Activity (Bacillus subtilis [1]) did it give?
**A.** inactive

**Q.** And the Activity [2]?
**A.** inactive

**Q.** What about the Activity (Staphylococcus aureus [3]) of the same compound?
**A.** inactive

**Q.** What about the Activity (Staphylococcus aureus [4]) of the same compound?
**A.** inactive

**Q.** What about the Activity (Streptococcus mutans [5]) of the same compound?
**A.** inactive

**Q.** What about the Activity (Cutibacterium acnes [6]) of the same compound?
**A.** inactive

**Q.** And the Activity (Pseudomonas aeruginosa)?
**A.** inactive

**Q.** And the Activity (Klebsiella aerogenes)?
**A.** inactive

**Q.** And the Activity (Escherichia coli)?
**A.** inactive

**Q.** And the Activity (Saccharomyces cerevisiae)?
**A.** inactive

**Q.** And the Activity (Candida albicans)?
**A.** inactive

**Q.** What about the Activity (Penicillium chrysogenum) of the same compound?
**A.** inactive

**Q.** And the Activity (Malassezia)?
**A.** inactive

**Q.** What does the source list for `CC(C)c1c(O)ccc2c1CC[C@H]1C(C)(C)[C@@H](O)CC[C@]21C` [TOTARADIOL]?
**A.** MIC (Bacillus subtilis [7]): 25 µg/mL (≈ 82.7 µM); MIC [8]: 100 µg/mL (≈ 331 µM); MIC (Staphylococcus aureus [9]): 50 µg/mL (≈ 165 µM); MIC (Streptococcus mutans [11]): 200 µg/mL (≈ 661 µM); MIC (Cutibacterium acnes [12]): 25 µg/mL (≈ 82.7 µM); Activity (Pseudomonas aeruginosa): inactive; Activity (Klebsiella aerogenes): inactive; Activity (Escherichia coli): inactive; Activity (Saccharomyces cerevisiae): inactive; Activity (Candida albicans): inactive; Activity (Penicillium chrysogenum): inactive; Activity (Malassezia): inactive
